Screening data as filed in PubChem.
SKKanGAS inh: inhibitors of SKKanGAS S. pyogenes growth in kanamycin (SK-promoter or general growth effect); BacTiter-Glo, 6 h; inhibition, % at 7.5 µM; hit rate 1.3% among 300,000; AID 1662;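 active means mean replicate score, as percent of positive control median, at least 50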;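 further: strain carries kanamycin resistance gene driven by streptokinase promoter and grows in 40 µg/ml kanamycin; loss of luminescence reflects streptokinase promoter inhibition or plain growth inhibition; 0% = median of DMSO wells and 100% = positive control at its reference dose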
UPR CHOP act: apoptotic UPR (CHOP) activation | CHO-CHOP luciferase reporter, luminescence; percent of tunicamycin response over DMSO baseline | activation, % at 10 µM | hit rate 0.34% among 330,000 | AID 449763;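 active means at 10 µM dose, activation of 40% or more, normalized to positive control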;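 further: 100% = tunicamycin at 10 µg/mL and 0% = DMSO alone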
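System: CHO CHOP reporter cells. Amount: 500 cells per well. Buffer or medium: F12 medium, 10% FBS. Compound dosing: one dose, 10 µM in 0.5% DMSO. Incubation: 6 h compound exposure at 37 °C after overnight seeding. Technique: Steady-Glo luciferase luminescence. Benchmarks: tunicamycin and DMSO controls.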
Mdm2 MdmX PPI: inhibitors of human Mdm2/MdmX interaction; O15151+Q00987; SaOS-2 split-luciferase Mdm2/MdmX complementation, luminescence; inhibition, % at 8 µM; hit rate 3% among 330,000; AID 485346;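 active means inhibition of at least 50% at 8 µM in the primary screen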
Target sequence (O15151 whole entry, looked up): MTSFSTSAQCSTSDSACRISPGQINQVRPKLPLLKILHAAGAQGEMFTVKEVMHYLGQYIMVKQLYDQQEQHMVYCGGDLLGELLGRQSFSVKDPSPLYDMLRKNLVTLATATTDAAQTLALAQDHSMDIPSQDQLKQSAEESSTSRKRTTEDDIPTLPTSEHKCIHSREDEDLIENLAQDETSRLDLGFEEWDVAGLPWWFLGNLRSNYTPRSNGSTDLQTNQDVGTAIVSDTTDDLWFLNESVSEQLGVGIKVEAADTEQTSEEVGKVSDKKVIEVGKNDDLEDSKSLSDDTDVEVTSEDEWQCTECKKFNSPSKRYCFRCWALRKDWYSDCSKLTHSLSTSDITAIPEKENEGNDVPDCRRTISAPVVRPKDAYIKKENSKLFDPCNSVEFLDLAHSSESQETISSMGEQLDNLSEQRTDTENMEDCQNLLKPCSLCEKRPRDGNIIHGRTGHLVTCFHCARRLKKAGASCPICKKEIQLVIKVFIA
Target sequence (Q00987 whole entry, looked up): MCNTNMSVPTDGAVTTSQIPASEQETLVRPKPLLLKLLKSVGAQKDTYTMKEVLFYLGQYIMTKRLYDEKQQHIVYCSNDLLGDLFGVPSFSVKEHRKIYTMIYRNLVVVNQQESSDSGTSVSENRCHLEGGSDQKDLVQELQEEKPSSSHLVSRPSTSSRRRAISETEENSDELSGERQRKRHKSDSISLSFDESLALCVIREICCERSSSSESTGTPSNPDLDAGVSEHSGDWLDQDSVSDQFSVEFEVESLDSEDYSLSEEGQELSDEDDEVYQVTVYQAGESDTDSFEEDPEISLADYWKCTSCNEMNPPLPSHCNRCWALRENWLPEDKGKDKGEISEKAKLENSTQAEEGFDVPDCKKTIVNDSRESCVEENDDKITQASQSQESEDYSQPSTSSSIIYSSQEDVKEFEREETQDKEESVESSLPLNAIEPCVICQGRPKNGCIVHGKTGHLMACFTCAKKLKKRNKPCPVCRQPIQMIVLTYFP
UPR XBP1 act: activators of adaptive arm of unfolded protein response (XBP1); CHO-XBP1 luciferase reporter, IRE1-XBP1 UPR activation, luminescence; percent of tunicamycin response, DMSO as zero; activation, % at 20 µM; hit rate 0.33% among 330,000;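 active means versus positive control, 20 µM dose yields 30% or more activation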;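 further: 100% = tunicamycin at 10 µg/mL and 0% = DMSO only wells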
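Signal: luciferase luminescence; Assay system: CHO-XBP1 luciferase reporter cells; Amount: one thousand reporter cells per well; Dosing: 20 µM single concentration, DMSO 1%; Benchmarks: high control tunicamycin 10 µg/mL final, low control DMSO vehicle only; Schedule: 6 h compound exposure at 37 °C, 5% CO2; Evaluation: percent activation relative to tunicamycin reference.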
Beta cell apopt: blocks beta cell apoptosis; INS-1E cytokine-induced death, ATP luminescence, 48 h; percent of positive-control rescue, neutral wells zero; protection from apoptosis, % (no concentration beside the values); hit rate 0.8% among 300,000;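 active means Every replicate reaches about 75%, or at least half do and their mean reaches it too, limit read from the data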;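 further: 0% = cytokine-treated negative control wells and 100% = positive control rescue; higher means more ATP so stronger rescue from cytokine killing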
CSC inhib: blocks cancer stem cells; cancer stem cell-like cells viability, luminescence; inhibition, % at 7.5 µM; hit rate 1.1% among 300,000; in the data active means inhibition above about 75%; tested in HMLE shEcad cells
Mdm2 MdmX conf: human Mdm2/MdmX binding inhibition, confirmed | inhibition, % at 8 µM | AID 489028 | hit rate 55% among 10,000 | luminescent assay | shares compounds with Mdm2 MdmX PPI; in the data active means inhibition above about 40%
Full FLuc ctr: counter-screen for Mdm2/MdmX inhibitors: full-length luciferase | inhibition, % at 8 µM | SaOS-2 full-length luciferase counterscreen, luminescence | shares compounds with Mdm2 MdmX PPI | hit rate 77% among 6,200;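 active means mean inhibition at 8 µM reaching about 37%, which flags the compound as non-specific, limit read from the data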;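 further: p53-null SaOS-2 cells with luciferase driven by a doxycycline-inducible promoter; compound on cells about two nights before reading with doxycycline added after day one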
Active calls of the source: *. Sampled rows, rich in hits. Any-hit rate of the full collection: about 4.8%.

Results for O=C(NCc1nc(-c2ccc(C(F)(F)F)cc2)no1)Nc1ccc(OC(F)(F)F)cc1 ?
SKKanGAS inh: 24; UPR CHOP act: 1; Mdm2 MdmX PPI: 89*; UPR XBP1 act: -7; Beta cell apopt: 0; CSC inhib: 109*; Mdm2 MdmX conf: 28

What do the screens show for `CC(C)(C)NC(=O)C(c1ccc(-c2ccccc2)cc1)N(C[C@H]1CC[C@@H]([C@@H]2CC[C@H](CO)O2)O1)C(=O)c1ccc(-c2ccccc2)cc1` (stereo partly drawn)?
UPR CHOP act: 10; Mdm2 MdmX PPI: 88*; UPR XBP1 act: 15; Mdm2 MdmX conf: 47*; Full FLuc ctr: 52*

How did CCc1ccc(-c2cn(-c3nc(C)cc(C)n3)c(=N)o2)cc1 do in these assays?
SKKanGAS inh: 4; UPR CHOP act: 3; Mdm2 MdmX PPI: 53*; UPR XBP1 act: 7; Beta cell apopt: 13; CSC inhib: 43; Mdm2 MdmX conf: 52*; Full FLuc ctr: 68*

How did O=C(NC(=S)Nc1ccc(NC(=O)c2ccco2)cc1)c1ccccc1 do in these assays?
SKKanGAS inh: -1; UPR CHOP act: 3; Mdm2 MdmX PPI: 36; UPR XBP1 act: 2; Beta cell apopt: 0; CSC inhib: -9

Results for O=C(Nc1ccccc1)NC1CCCCNC1=O (stereo not drawn) ?
SKKanGAS inh: -2; UPR CHOP act: -2; Mdm2 MdmX PPI: -6; UPR XBP1 act: -3; Beta cell apopt: -10; CSC inhib: -9

Results for O=C(CN1CCN(S(=O)(=O)c2ccccc2)CC1)N1CCCCC1 ?
UPR CHOP act: 2; Mdm2 MdmX PPI: -19; UPR XBP1 act: -1; Beta cell apopt: 8; CSC inhib: -15

What do the screens show for `COc1ccc(/C(O)=C2/C(=O)C(=O)N(c3ccccn3)C2c2ccc(OC)cc2)cc1` (stereo not drawn)?
SKKanGAS inh: -5; UPR CHOP act: -1; Mdm2 MdmX PPI: 10; UPR XBP1 act: 0

How did Cc1cccc(OCCCC(=O)NNC(=O)c2ccncc2)c1 do in these assays?
UPR CHOP act: 1; Mdm2 MdmX PPI: 27; UPR XBP1 act: 2

Results for CN(C)S(=O)(=O)n1cc(/C=C(\NC(=O)c2ccccc2F)C(=O)N2CCOCC2)c2ccccc21 ?
SKKanGAS inh: 3; UPR CHOP act: 2; Mdm2 MdmX PPI: 10; UPR XBP1 act: -3; Beta cell apopt: 7; CSC inhib: 2

Results for O=C1Nc2cc(C(=O)NCCN3CCCCCC3)ccc2S/C1=C\c1ccccc1 ?
SKKanGAS inh: 1; UPR CHOP act: 8; Mdm2 MdmX PPI: 81*; UPR XBP1 act: 5; Beta cell apopt: 1; CSC inhib: -5; Mdm2 MdmX conf: 19

What do the screens show for `Cc1nn(Cc2ccc(Cl)cc2Cl)c(C)c1NC(=O)c1ccc(COc2cc(Cl)ccc2Cl)o1`?
SKKanGAS inh: 19; UPR CHOP act: 5; Mdm2 MdmX PPI: 58*; UPR XBP1 act: -2; Beta cell apopt: 7; CSC inhib: 4; Mdm2 MdmX conf: -4

Results for Nc1c(N=Nc2cccc(Cl)c2)c(=O)[nH]n1-c1ccccc1 ?
SKKanGAS inh: -11; UPR CHOP act: 4; Mdm2 MdmX PPI: 56*; UPR XBP1 act: 3; Beta cell apopt: 1; CSC inhib: -4; Mdm2 MdmX conf: -51

What do the screens show for `CCN(C(=O)COC(=O)C1CC1)c1c(N)n(Cc2ccccc2)c(=O)[nH]c1=O`?
UPR CHOP act: -1; Mdm2 MdmX PPI: 9; UPR XBP1 act: -1; Beta cell apopt: 1; CSC inhib: -13
